These results are taken from ChEMBL document CHEMBL1127466, “Synthesis and opioid activity of 7-oxygenated 2,3,4,4a,5,6,7,7a-octahydro-1H-benzofuro[3,2-e]isoquinolin-9-ols” (J Med Chem, 1994).

The test system of test [1] is Mus musculus. The test is described as follows: In vivo analgesic activity was measured by using Antiphenyl quinone Writhing(PQW) test after subcutaneous administration. Particulars: sc. The class given is functional. In outline:
(§1)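 Fasted male CFI mice, 18–23 g, given coded doses of test compound, then phenylquinone 1.25 mg/kg ip 5 min before the designated test time. Analgesia is scored as complete blockade of writhing over a 10-min observation period starting at test time.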
(In general: In writhing tests, fewer writhes than in controls are read as antinociception.)

The subject of test [2] is Mus musculus. Description: Narcotic antagonism was measured by using Anti-Straub tail (AST) test after subcutaneous administration. The class given is functional. Particulars: sc. In a few lines: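 Fasted male CFI mice, 18–23 g, given coded doses of test compound, then desonitazene 0.08 mg/kg ip 5 min before the designated test time. Antagonism is scored as complete blockade of the Straub tail response over a 5-min observation period starting at test time.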

In another test the target is Mu-type opioid receptor (Cavia porcellus, UniProt P97266). The test is described as follows: […]. The class given is organism-based. In outline:
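Brain membranes come from male Hartley guinea pigs, 250–300 g. Values are the mean of three experiments, each done in duplicate.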

The target of test [3] is Kappa-type opioid receptor (Cavia porcellus, UniProt P41144). The test is described as follows: biochemical. The format is organism-based.
Sequence of Kappa-type opioid receptor (P41144 whole entry): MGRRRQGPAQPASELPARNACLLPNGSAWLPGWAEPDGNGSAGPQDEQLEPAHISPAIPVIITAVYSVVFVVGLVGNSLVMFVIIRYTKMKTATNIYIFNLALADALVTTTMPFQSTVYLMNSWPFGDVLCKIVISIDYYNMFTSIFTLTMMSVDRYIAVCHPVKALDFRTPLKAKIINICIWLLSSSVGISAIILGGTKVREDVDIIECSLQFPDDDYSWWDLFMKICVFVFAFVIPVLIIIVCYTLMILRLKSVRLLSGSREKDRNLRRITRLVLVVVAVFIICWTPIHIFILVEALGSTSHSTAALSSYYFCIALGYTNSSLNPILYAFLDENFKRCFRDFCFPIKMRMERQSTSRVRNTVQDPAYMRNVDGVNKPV
For test [4], the system named is Mus musculus. Description: In vivo analgesic activity was measured by using Antiphenyl quinone Writhing(PQW) test after subcutaneous administration; Inactive. The class given is functional. Particulars: sc. In outline: as §1
The species named for test [5] is Cavia porcellus. Description: Ke value was measured as concentration of antagonist/ (IC50 ratio - 1). The class given is functional. In a few lines: (§2)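 Ileum strips in the electrically stimulated guinea pig ileum set-up, 37 °C Krebs-Tris. […] IC50 ratio is IC50 with antagonist divided by control IC50 in the same preparation. Ke = [antagonist]/(IC50 ratio – 1).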

Test [6] is filed under the species Cavia porcellus. The test is described as follows: Opioid agonistic activity was measured by using Guinea pig ileum bioassay. The class given is functional. In a few lines:
(§3)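 Longitudinal muscle strips from male Hartley guinea pig ileum (250–400 g) in Krebs-Tris at 37 °C, oxygenated. Stimulated electrically at 0.1 Hz, 0.8 ms, supramaximal voltage, under 1 g resting tension. Contractions recorded isometrically after 90 min equilibration, with cumulative dose–response curves for inhibition. Partial agonist response is taken at 1 μM.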

Test [7] in a line: Ratio between IC50 of the agonist in presence of naloxone and IC50 of the control. The class given is functional. In outline: as §2
The species named for test [8] is Cavia porcellus. The test is described as follows: Partial agonist potency at 1 uM was measured using Guinea pig ileum preparation. The format is functional. In outline:
as §3

The species entered for test [9] is Cavia porcellus. The test is described as follows: Ke value was measured as antagonist/ (IC50 ratio - 1). The format is functional. In outline:
as §2

Test [10] has as its target Kappa-type opioid receptor (Cavia porcellus) (UniProt P41144). Description: (§4) Opioid antagonistic activity was measured against kappa receptor in guinea pig ileal preparation using US-50488 as agonist. The class given is functional. In a few lines:
(§5)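 Electrically stimulated guinea pig ileum longitudinal muscle strips. After control agonist curves and washout, the test antagonist is applied at 3 nM for 30 min. […] Ke = [antagonist]/(IC50 ratio – 1).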

Test [11] has as its target Mu-type opioid receptor (Cavia porcellus) (UniProt P97266). The test is described as follows: (§6) Opioid antagonistic activity was measured against mu receptor in guinea pig ileal preparation using morphine as agonist. The format is functional. In a few lines: as §5
A short description of test [12]: as §6. The class given is functional. In a few lines: as §5
The nature of test [13]: as §4. The format is functional. In outline:
as §5

SMILES strings stand for the structures.

Sequence of Mu-type opioid receptor (P97266 whole entry): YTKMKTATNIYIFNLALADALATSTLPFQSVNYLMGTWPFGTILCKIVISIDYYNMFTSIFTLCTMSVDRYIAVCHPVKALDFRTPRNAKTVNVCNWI
Sequence of Mu-type opioid receptor (Cavia porcellus) (P97266 whole entry): as above
Sequence of Kappa-type opioid receptor (Cavia porcellus) (P41144 whole entry): as the sequence (P41144 whole entry) above

Regarding `Oc1cccc2c1O[C@H]1CCC[C@H]3CN(CC4CC4)CC[C@@]231`, the ED50 – broadly, the dose that gives a 50% effect, or the effect in half of the subjects – with Mus musculus [1] was 0.025 mg/kg; in the test on Mus musculus [2], 0.018 mg/kg. For the same compound, the figures for the Ki (on Mu-type opioid receptor; in test [3]) were 0.57 nM and 1.2 nM, respectively.

`CN1CC[C@]23c4cccc(O)c4O[C@H]2C(=O)CC[C@H]3C1`: the figures for the ED50 in the test with Mus musculus [1] and with Mus musculus [2] were 0.4 mg/kg and 1.4 mg/kg, respectively. Besides, the results for the inhibition constant (Ki) (on Mu-type opioid receptor; in [3]) were 7.8 nM and 186 nM, respectively.

`COc1cccc2c1O[C@H]1[C@@H](O)CC[C@H]3CN(CC4CC4)CC[C@@]231`: the values for the median effective dose (ED50) in the test with Mus musculus [1] and in the test with Mus musculus [2] were 3 mg/kg and 1.4 mg/kg, respectively. Further, the values for the Ki (on Mu-type opioid receptor; in test [3]) were 29 nM and 140 nM, respectively.

For the compound `COc1cccc2c1O[C@H]1C(=O)CC[C@H]3CN(CC4CC4)CC[C@@]231`, the ED50 with Mus musculus [1] amounted to 0.93 mg/kg; in the test with Mus musculus [2], 0.34 mg/kg. Besides, the results for the Ki (on Mu-type opioid receptor; in test [3]) were 76 nM and 1760 nM, respectively.

In the case of `O=C1CC[C@@H]2CN(CC3CC3)CC[C@@]23c2cccc(O)c2O[C@@H]13`, the ED50 was > 5.4 mg/kg with Mus musculus [4] and 1 mg/kg in the test on Mus musculus [2]. In addition, the Ki (as a rule, the equilibrium dissociation constant of an inhibitor or competing ligand from its target) is 19 nM on Mu-type opioid receptor and 62 nM in [3].

As for `Oc1cccc2c1O[C@H]1[C@@H](O)CC[C@H]3CN(CC4CC4)CC[C@@]231`, in the test listed under Cavia porcellus [5], the Ke is 14.1 nM. For the same compound, the IC50 (usually the concentration that gives 50% inhibition) in the test filed under Cavia porcellus [6] is 2.8 nM. The 50% effective dose (ED50) came to 0.37 mg/kg with Mus musculus [1] and 0.55 mg/kg with Mus musculus [2]. Moreover, the Ki on Mu-type opioid receptor was found to be 1.4 nM; in test [3], 4.9 nM. For the same compound, the Ratio in test [7] is 8.1.

`Oc1cccc2c1O[C@H]1[C@H](O)CC[C@@H]3CN(CC4CC4)CC[C@@]231` gave a Max response in the test listed under Cavia porcellus [8] of 78%. In addition, the Ke in the test filed under Cavia porcellus [9] is 13.3 nM; in test [10] it was 2.3 nM; in [11], 0.57 nM. The ED50 was > 4 mg/kg with Mus musculus [4] and 0.8 mg/kg with Mus musculus [2]. Moreover, the Ki on Mu-type opioid receptor worked out at 3.9 nM; in [3] it was 12 nM. Further, the Ratio in test [12] turned out to be 6.3; in [13] it was 2.3; in [7] it was 8.5.

Regarding `O=C1CC[C@H]2CN(CC3CC3)CC[C@@]23c2cccc(O)c2O[C@@H]13`, the results for the ED50 in the test on Mus musculus [1] and in the test with Mus musculus [2] were 0.15 mg/kg and 0.022 mg/kg, respectively. In addition, the Ki on Mu-type opioid receptor turned out to be 0.25 nM; in test [3], 1.73 nM.

Take `C=CCN1CC[C@]23c4c5ccc(O)c4O[C@H]2C(=O)CC[C@@]3(O)[C@H]1C5` [NALOXONE]: the figures for the ED50 in the test with Mus musculus [4] and in the test with Mus musculus [2] were > 100 mg/kg and 0.02 mg/kg, respectively.
